In paper PMC9532533 (Acta Pharmaceutica Sinica. B, 2022):

Key:
32D KIT V559D cells = test: Antiproliferation assay, 32D KIT V559D cells; assay type: cell-based, murine; conditions: Mus musculus, read-out: GI50, V559D
[1] = test system: 32D KIT V559D/V654A cells; test: Antiproliferation assay, 32D KIT V559D/V654A cells; assay type: cell-based, murine; conditions: Mus musculus, read-out: GI50, V559D/V654A
[2] = test system: 32D KIT V559D/N822K cells; test: Antiproliferation assay, 32D KIT V559D/N822K cells; assay type: cell-based, murine; conditions: Mus musculus, read-out: GI50, V559D/N822K
32D cells = test: Antiproliferation assay, normal parent 32D cells; assay type: cell-based, murine; conditions: Mus musculus, read-out: 32D cells (GI50, nmol/L)
[3] = test system: phosphorylation of KIT^D816V and downstream STAT3 and ERK; test: Western blot of KIT signaling in 32D KIT^D816V cells; assay type: cell-based, murine; conditions: 4-h treatment
Pharmacokinetics in mice = assay type: in vivo, male ICR (CD-1) mice; conditions: male, ICR (CD-1), mouse, plasma; for AUC(0-t) / half-life: po, 10 mg/kg
In short: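 Male ICR (CD-1) mice, n = 3 per route, each given a single dose of test compound: 2 mg/kg i.v. or 10 mg/kg p.o. Plasma drug levels measured by LC/MS/MS, and key PK parameters derived from these concentration data.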

32D KIT^D816V xenografts = test: In vivo antitumor efficacy, 32D KIT^D816V xenograft; parameters: species or system nude mice; conditions: i.g., BID × 12; for mortality and body weight loss: whole period of treatment

Cc1ccc(C(=O)NCc2ccsc2)cc1C#Cc1cn(C(C)C)c2ncnc(N)c12 [Compound 54]
GI50 (32D KIT V559D cells): 0.09 nM
GI50 [1]: 1.1 nM
GI50 [2]: 0.8 nM
GI50 (32D cells): > 1000 nmol/L
inhibition of phosphorylation of KIT^D816V and downstream STAT3 and ERK [3]: potent inhibition effects
bioavailability (Pharmacokinetics in mice; oral, 10 mpk): 29.9%
AUC(0-t) (Pharmacokinetics in mice): 1280 ng·h/mL
half-life (Pharmacokinetics in mice): 2.29 h
TGI (tumor growth inhibition) (32D KIT^D816V xenografts; 20 mg/kg): 45%
TGI (tumor growth inhibition) (32D KIT^D816V xenografts; 40 mg/kg): 71%
mortality and body weight loss (32D KIT^D816V xenografts): no mortality or obvious body weight loss

COCCn1cc(C#Cc2cc(C(=O)NCc3ccsc3)ccc2C)c2c(N)ncnc21 [Compound 57]
inhibition of phosphorylation of KIT^D816V and downstream STAT3 and ERK [3]: potent inhibition effects
AUC(0-t) (Pharmacokinetics in mice): 233 ng·h/mL
half-life (Pharmacokinetics in mice): 1.34 h
suppression of growth of 32D KIT^D816V xenografts (32D KIT^D816V xenografts; high dose group 100 mg/kg): 50%
mortality and body weight loss (32D KIT^D816V xenografts): no mortality or obvious body weight loss

CCn1c(=O)c(-c2cc(NC(=O)Nc3ccccc3)c(F)cc2Br)cc2cnc(NC)cc21 [Ripretinib, ripretinib, reference compound]
mortality and body weight loss (32D KIT^D816V xenografts): no mortality or obvious body weight loss
